# Bioassay records deposited in PubChem BioAssay by several laboratories.
# PLC-gamma1 inh: PLC-gamma1 enzyme inhibitors, primary screen, biochemical, fluorescence, purified enzyme; 1-phosphatidylinositol 4,5-bisphosphate phosphodiesterase gamma-1 (Homo sapiens), P19174; fluorogenic substrate; inhibition, % at 12.2 µM; actives 0.84% (n = 370,000); AID 720700, 2013; in the data active = inhibition above about 9.5%
# PLC-beta3 inh: human PLC-beta3 inhibitors, primary screen, biochemical, fluorescence; inhibition, % at 12.2 µM; actives 0.18% (n = 370,000); Purified PLC-beta3, fluorogenic substrate; 1-phosphatidylinositol 4,5-bisphosphate phosphodiesterase beta-3 (Homo sapiens), Q01970; in the data active = inhibition above about 11%;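 also: 0% = median of compound wells on plate and 100% = full blocker control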
# Arr AP2 block: inhibitors of beta-arrestin/AP2 binding, primary screen, biochemical, GPCR trafficking, flow cytometry | AID 504490, 2011 | actives 0.31% (n = 340,000) | inhibition, % at 10 µM | FITC-arrestin peptide / GST-AP2 beads; AP2 beta2 appendage carries R879A mutation;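 active = inhibition above a set limit, near 3 SD of compounds lacking own fluorescence, cut at about 54% in these data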;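 also: plate controls were DMSO wells for no effect and 5 µM unlabelled arrestin peptide for full effect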
#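 Test system: GST-tagged AP2 beta2-adaptin appendage (R879A) on 4 µm glutathione beads; also added: fluorescein-tagged arrestin peptide at 50 nM final; timing: 12 min plus 1 h, RT; signal: flow cytometry, FL1 (488/535 nm); read-out: percent drop in bead-associated FITC signal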
# NTR1 agonist: agonists of human NTR1, primary screen, imaging, U2OS cells, beta-arrestin-GFP, high content | activation, % at 20 µM | AID 493036, 2011 | NTR1-U2OS beta-arrestin-GFP spot imaging, agonist mode | actives 0.17% (n = 330,000) | Neurotensin receptor type 1 (Homo sapiens), P30989;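 active = activation at or above 40% of the spot to cytoplasm intensity ratio, with at least 20 cells analyzed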;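 also: 0% = DMSO without peptide and 100% = 100 nM NTR1 peptide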
# Arr-AP2 CP1: inhibitors of arrestin peptide binding to AP2, confirmation, biochemical, cherry pick 1, flow cytometry beads | shares compounds with Arr AP2 block | GST-AP2 beads, FITC arrestin peptide binding; GST-fused beta2-adaptin appendage, R879A mutant | inhibition, % at 10 µM | actives 2% (n = 1,300) | AID 504908, 2011;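 active = inhibition above a set limit, roughly 3 SD of non-fluorescent compound noise, cut at about 38% in these data; inactive = inhibition at or below that limit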;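 also: loss of bead fluorescence from 50 nM FITC arrestin peptide bound to appendage; 0% = negative control wells and 100% = excess unlabelled arrestin peptide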
# Target sequence (P63010 whole entry, looked up, the tested form may be a part, one chain of several): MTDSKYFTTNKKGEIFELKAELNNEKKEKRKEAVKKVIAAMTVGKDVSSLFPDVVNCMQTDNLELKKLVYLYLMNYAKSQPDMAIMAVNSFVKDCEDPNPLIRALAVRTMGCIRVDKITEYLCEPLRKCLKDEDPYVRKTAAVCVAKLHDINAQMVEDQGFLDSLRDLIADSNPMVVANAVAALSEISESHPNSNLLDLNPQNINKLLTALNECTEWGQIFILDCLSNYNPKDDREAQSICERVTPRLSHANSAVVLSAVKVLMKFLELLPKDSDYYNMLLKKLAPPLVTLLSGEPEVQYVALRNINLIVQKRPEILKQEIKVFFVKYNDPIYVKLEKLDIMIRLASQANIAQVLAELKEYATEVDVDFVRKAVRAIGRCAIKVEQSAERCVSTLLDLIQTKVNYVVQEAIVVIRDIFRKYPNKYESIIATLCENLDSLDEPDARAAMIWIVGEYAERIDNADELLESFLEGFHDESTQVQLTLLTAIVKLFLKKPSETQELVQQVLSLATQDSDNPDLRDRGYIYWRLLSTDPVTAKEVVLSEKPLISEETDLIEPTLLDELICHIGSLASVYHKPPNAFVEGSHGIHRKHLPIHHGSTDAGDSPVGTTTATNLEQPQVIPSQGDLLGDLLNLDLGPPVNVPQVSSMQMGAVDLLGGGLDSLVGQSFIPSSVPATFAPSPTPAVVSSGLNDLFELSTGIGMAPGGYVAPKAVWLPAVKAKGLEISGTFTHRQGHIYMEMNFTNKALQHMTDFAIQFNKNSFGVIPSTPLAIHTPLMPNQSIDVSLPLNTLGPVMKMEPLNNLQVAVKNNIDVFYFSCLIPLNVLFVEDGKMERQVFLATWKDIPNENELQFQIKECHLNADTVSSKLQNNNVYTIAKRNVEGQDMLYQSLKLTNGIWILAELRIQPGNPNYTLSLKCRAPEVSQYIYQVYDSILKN
# GST-FITC bead: GST-fluorescein capture on glutathione beads, confirmation, artefact control for arrestin-AP2 inhibitor project, biochemical, cherry pick 1, flow cytometry | shares compounds with Arr AP2 block | GST-fluorescein binding to GSH beads, fluorescence, counter-screen | inhibition, % at 10 µM | actives 2% (n = 1,300);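 active = inhibition above 50%, about 3 SD of the inhibition seen with non-fluorescent compounds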;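 also: fluorescein maleimide labelled GST captured on 4 micron glutathione beads; higher means more loss of bead fluorescence from quenching or blocked binding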
# * hit, by the source's call; / = no result shown. A selection: hits, their analogues and other compounds. The true share with any hit is near 1.3%.
SMILES,PLC-gamma1 inh,PLC-beta3 inh,Arr AP2 block,NTR1 agonist,Arr-AP2 CP1,GST-FITC bead
C=Cc1ccc(C(=O)N(Cc2ccc(F)cc2)C(C(=O)N(C)C2CCCC2)c2ccc(OC)c(OC)c2)cc1 (stereo not drawn),1.1,1.1,/,/,/,/
Cc1ccc(NC(=O)c2ccc(CSc3nnc(-c4ccncc4)n3C)cc2)cc1,1.6,5.5,85.1*,0.5,2.5,7.5
CC(CCN1CCC(C(O)(c2ccccc2)c2ccccc2)CC1)Oc1cccc(F)c1 (stereo not drawn),5.4,5.4,/,/,/,/
COc1cc(NC(=O)C2CCCN(S(=O)(=O)c3ccccc3[N+](=O)[O-])C2)cc(OC)c1 (stereo not drawn),7.2,-0.3,/,/,/,/
COc1ccc(C(=O)/C=C2\C(=O)Nc3ccc(Br)cc32)cc1,-5.3,-7.0,-4.6,/,/,/
O=C(CCC(=O)N1CCN(S(=O)(=O)c2ccc(Cl)cc2)CC1)NCc1ccccc1,-0.2,1.9,58.0*,2.6,10.1,-0.8
COc1ccc(CN(C(=S)Nc2ccccc2)C2CC(=O)N(c3ccc(F)cc3)C2=O)cc1 (stereo not drawn),2.7,4.8,6.3,1.9,/,/
CCN(c1ccccc1)S(=O)(=O)c1ccc(OCc2c(C)noc2C)cc1,1.9,2.3,-2.5,-1.0,/,/
Cc1nnc(N/N=C/c2ccccc2C(F)(F)F)n1N,5.3,-0.3,-5.0,0.8,/,/
Cc1ccc(CN2C(=O)CCC2C(=O)NCCCN2CCCC(C)C2)cc1 (stereo not drawn),5.3,1.2,1.7,1.1,-11.2,-8.5
COc1ccc(CNS(=O)(=O)/C=C/c2cc(C)ccc2CNC(=O)OC(C)(C)C)cc1,2.9,2.4,/,/,/,/
Oc1c(C=C2N=c3ccccc3=N2)sc(=S)n1-c1ccc(F)cc1,-10.8,-12.3,17.5,3.4,/,/
CCn1c(=O)n(CC)c2cc(N3CCCC3)c(NC(=O)c3c(F)cccc3F)cc21,-4.9,-11.3,15.7,4.1,-5.5,-1.2
O=C(CSc1nnc(-c2cccc(Cl)c2)n1Cc1ccco1)Nc1ccc2c(c1)OCO2,-2.8,-1.3,/,/,/,/
Nc1ccn([C@@H]2O[C@H](C(=O)N[C@H](Cc3ccccc3)C(=O)N3CCN(C(=O)N4CCCCC4)CC3)[C@@H](O)[C@H]2O)c(=O)n1,-1.5,-2.4,/,/,/,/
O=C(Nc1ccc(Nc2ccccc2)cc1)C1CC1,6.9,1.8,15.7,-0.2,/,/
O=C1C2C3C=CC(c4ccccc4)(C2C(=O)N1c1cccc(Cl)c1)C1C(=O)N(c2cccc(Cl)c2)C(=O)C31 (stereo not drawn),2.4,5.1,60.5*,3.3,5.1,-7.8
Cc1sc2ncnc(NCc3cccs3)c2c1C,-0.4,-3.5,-4.0,1.7,/,/
Cc1cc(=O)n2nc(N3CCCC(C(=O)NCc4ccccc4C)C3)sc2n1 (stereo not drawn),-1.7,1.7,2.2,-1.8,/,/
C/C(C=NNC(=O)c1cc(-c2ccc(Cl)cc2)n[nH]1)=C\c1ccccc1,1.2,1.2,/,/,/,/
O=C(/C=C/c1ccc(F)cc1)OCC(=O)c1ccc[nH]1,0.3,-3.5,26.6,0.3,/,/
CC(C)C[C@@H]1COc2cc(Br)ccc2S(=O)(=O)N1Cc1cn(Cc2ccc(C(F)(F)F)cc2)nn1,2.5,-13.5,/,/,/,/
CCOC(=O)CC[C@@H]1CC[C@]2(CCCN(Cc3cccs3)C2)O1,2.2,2.3,/,/,/,/
COC(=O)c1ccc(N/C(=N/S(=O)(=O)c2ccccc2)c2ccccc2)cc1,1.0,1.4,-4.9,2.1,/,/
O=C(C1CCN(c2cncnc2)CC1)N1CCOCC1,-8.4,-5.0,/,/,/,/
SMILES,PLC-gamma1 inh,PLC-beta3 inh,Arr AP2 block,NTR1 agonist,Arr-AP2 CP1,GST-FITC bead
COc1cccc(CN2C(=O)CCC2(C)C(=O)NC2CCCCC2)c1 (stereo not drawn),4.0,0.0,4.3,0.2,/,/
COc1ccc2c(c1)N[C@@](CCNC=O)(c1[nH]c3ccccc3c1CCNC=O)C2=O,-16.8,-23.6,/,/,/,/
CCOC(=O)C1=C(COC(=O)CCc2ccc(CC)cc2)NC(=O)NC1C (stereo not drawn),-2.6,0.4,-7.9,-0.8,-1.0,1.0
Cc1cc(N2CCN(C(=O)OC(C)(C)C)C[C@H]2C)ccc1Br,6.3,4.3,/,/,/,/
CCCn1c(SCC(=O)Nc2ccc(F)c(Cl)c2)nc(O)cc1=O,1.6,-9.7,54.9*,1.1,-7.4,-6.1
O=C(NCCc1ccccc1)OCc1cn(-c2ccccc2Cl)nn1,-2.9,-4.7,/,/,/,/
CCNC(=S)N/N=C/c1sc(N2CCCCC2)nc1-c1cccs1,-20.7,-24.6,105.6*,7.0,-0.4,-2.9
COc1ccc(CC2(CO)CCN(Cc3ccc(NC(C)=O)cc3)CC2)cc1,5.3,-1.8,56.1*,0.0,6.3,-0.2
C=CCN(CC#Cc1ccccc1)CC=C,2.4,6.2,/,/,/,/
COc1ccc(NS(=O)(=O)c2cccc(C(=O)NCC3(N4CCOCC4)CCCCC3)c2)cc1,-1.1,-23.2,-9.4,0.9,9.1,-5.6
O=C1C2C3CCCC3=C3CCCC3C2C(=O)N1c1cccc(Cl)c1 (stereo not drawn),-19.2,-22.6,-7.9,4.6,/,/
CCNS(=O)(=O)c1ccc(CCC(=O)Nc2ccc3c(c2)OCO3)cc1,2.1,0.5,-1.2,-0.1,/,/
COc1ccc(NC(=O)CCCn2c(=O)[nH]c3ccccc3c2=O)cc1,1.0,-0.6,9.5,-0.9,-14.0,-6.5
Nc1nc(NCc2ccccc2)nc(NCCO)c1[N+](=O)[O-],4.6,-5.6,56.4*,-0.5,-6.3,-7.5
CC(C)(C)OC(=O)N1CCC(N[C@@H](Cc2c[nH]c3ccccc23)C(=O)NCCc2c[nH]c3ccccc23)(C(=O)NC2CCCCC2)CC1,4.3,0.9,/,/,/,/
CCOC(=O)c1c(-c2cccs2)csc1NC(=O)COC(=O)c1c(C)noc1C,-1.3,-1.1,55.2*,1.5,3.2,5.1
O=c1[nH]c(CO)nc2c1oc1ccccc12,0.8,2.9,72.5*,-0.1,-9.0,8.7
CCOc1ccccc1CN1CCN(Cc2cn(C)nc2-c2ccccc2)CC1CCO (stereo not drawn),-1.3,-5.7,54.0*,-1.2,7.2,5.3
COC(=O)[C@]12C[C@H](CC(=O)N3CCN(C(=O)c4ccco4)CC3)C(=O)N(CCc3ccc(OC)c(OC)c3)C1=C[C@H](C1CCCC1)O[C@@H]2C,-0.8,0.8,/,/,/,/
CCOC(=O)[C@@]12CN(C(=O)OC(C)(C)C)CC=C1N(Cc1ccc(OC)cc1)C(=O)[C@H]2CC(=O)N1CCN(C(=O)c2ccco2)CC1,0.9,-1.6,/,/,/,/
